Compound activity as filed in PubChem BioAssay.
This is a sample that favours compounds with a hit; in the whole collection about 3.5% have one here.
RGS4 act – potentiators or activators of RGS4 | HEK293 M3R/inducible RGS4, carbachol calcium flux Fluo4; stronger effect = lower value | B-score at 10 µM | 0.92% of 310,000 active;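 active = B-score of the integrated calcium signal more than 4 SD below the library mean, with starting fluorescence not abnormally high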;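 note: negative B-score means reduced calcium response which marks RGS4 activation or potentiation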
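Material: M3R-expressing HEK293 line, RGS4 induced by doxycycline | Schedule: Overnight RGS4 induction, 30 min dye load 37 °C, 20 min compound RT | Measured by: Fluo4 fluorescence kinetic imaging of calcium | Read-out: Integrated calcium ratio converted to B score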
MrgX1 agonist – human MrgX1 receptor agonism, primary screen; MrgX1-HEK293 cells, Fluo-4 calcium fluorescence, agonist mode; stronger effect = higher value; B-score at 10 µM; 0.44% of 310,000 active; AID 588627;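 active = calcium response B-score plate-corrected fluorescence ratio at least 3 library SD, with starting fluorescence B-score inside 5 SD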
Target sequence (Q96LB2 whole entry, looked up): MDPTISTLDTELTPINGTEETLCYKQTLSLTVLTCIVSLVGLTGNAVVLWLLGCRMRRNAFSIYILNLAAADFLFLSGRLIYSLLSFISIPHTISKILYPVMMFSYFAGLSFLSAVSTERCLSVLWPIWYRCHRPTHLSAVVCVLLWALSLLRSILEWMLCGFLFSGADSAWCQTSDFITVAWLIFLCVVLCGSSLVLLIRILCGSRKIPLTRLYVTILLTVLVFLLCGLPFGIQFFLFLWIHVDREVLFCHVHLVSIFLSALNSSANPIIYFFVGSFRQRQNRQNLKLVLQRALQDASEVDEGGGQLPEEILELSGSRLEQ
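System – MrgX1-expressing HEK293 cells · Incubation – cells plated overnight, dye loaded 0.5 h 37 °C, 0.5 h room temperature · Technique – kinetic Fluo-4 NW fluorescence of intracellular calcium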
MrgX1 PAM – human MrgX1 positive allosteric modulation, primary screen. 0.63% of 310,000 active. AID 588675. B-score at 10 µM. MrgX1-HEK293, Fluo-4 calcium flux, FDSS; stronger effect = higher value;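 active = plate-corrected calcium response at least 3 library SD above typical, normal starting fluorescence, not activating the receptor alone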;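 note: compound read alongside a low EC10 to EC30 dose of BAM8-22 agonist; peak minus trough fluorescence over baseline measured at the second addition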
MrgX1 antag – human MrgX1 receptor antagonism, primary screen; MRGX1-HEK293 calcium flux, Fluo-4, BAM8-22 antagonism; stronger effect = lower value; B-score at 10 µM; 1.3% of 310,000 active; AID 588676;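 active = calcium-response B-score plate-corrected more than 3 library SD below zero, starting fluorescence within 5 deviations, no agonist response on first addition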;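 note: peak minus trough fluorescence over baseline after final BAM8-22 challenge near maximal dose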
RGS4 block – inhibitors of human RGS4. AID 463165. B-score at 10 µM. 0.45% of 310,000 active. HEK293 M3R/RGS4 inducible, Fluo-4 calcium flux; stronger effect = higher value; triggered by carbachol at its EC20;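 active = B-score, a plate-corrected calcium signal, over three deviations above library mean, with baseline fluorescence within five deviations of library mean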;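 note: RGS4 expression induced by doxycycline in cells with stable M3 receptor; B-score is computed from the integrated fluorescence ratio over baseline after carbachol; higher B-score means a larger calcium signal and so more RGS4 inhibition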
Target sequence (P49798 whole entry, looked up): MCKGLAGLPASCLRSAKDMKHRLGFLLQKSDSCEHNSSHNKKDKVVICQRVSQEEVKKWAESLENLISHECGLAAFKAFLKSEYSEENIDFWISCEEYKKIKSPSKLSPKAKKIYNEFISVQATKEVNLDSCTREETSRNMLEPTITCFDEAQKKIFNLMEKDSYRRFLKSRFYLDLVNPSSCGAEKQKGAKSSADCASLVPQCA
Numbers without * were called inactive; i = inactive; . = no result given; ! = a repeat was not active.

SMILES	RGS4 act	MrgX1 agonist	MrgX1 PAM	MrgX1 antag	RGS4 block
CCN(CC)CCNC(=O)c1ccc(NC(=O)Cc2cccc3ccccc23)cc1	-7.52*	i	i	i	i
Cn1ncc2c(N3CCN(c4ccccc4F)CC3)ncnc21	i	i	i	i	i
CCCOc1ccc(C(=O)N/N=C/c2ccc(-c3ccc(S(=O)(=O)Nc4ncccn4)cc3)o2)cc1	i	29.3*	i	i	i
Cc1nn(C(C)C(=O)NCCN2CCCC2)c(=O)c2c1sc1ccccc12 (configuration not stated)	i	i	i	i	i
O=C(NNC(=S)NC(=O)c1cccc([N+](=O)[O-])c1)c1ccc(Br)cc1	-8.28*	92.9*	i	i	i
OC[C@H]1O[C@H](OC[C@H]2O[C@H](OC[C@H]3O[C@H](O[C@]4(CO)O[C@H](CO)[C@@H](O)[C@@H]4O)[C@H](O)[C@@H](O)[C@@H]3O)[C@H](O)[C@@H](O)[C@H]2O)[C@H](O)[C@@H](O)[C@H]1O	i	i	i	i	i
CCC(C)c1ccc(NC(=O)N2CCN(C(=O)C3CCCO3)CC2)cc1 (configuration not stated)	i	i	i	i	i
COc1ccc(CCNC(=O)CN(c2cc([N+](=O)[O-])ccc2OC)S(C)(=O)=O)cc1	i	i	i	-5.06*	i
COc1ccc(CNCCC(c2ccc(OC(C)C)cc2)C(C)C)cc1OC (configuration not stated)	i	i	i	i	i
O=C(COC(=O)c1cccnc1Cl)Nc1nc(-c2ccccc2)cs1	i	i	i	i	i
CCOC(=O)Nc1ccc2c(c1)N(C(=O)CCN(CC)CC)c1ccccc1S2=O (configuration not stated)	i	30.4*	i	i	i
CC[C@H](C)[C@@H](C(=O)NCCCCCCCCCCC(=O)N1CCN(C(=O)OC(C)(C)C)CC1)n1cc(CCCCN=C(NC(=O)OC(C)(C)C)NC(=O)OC(C)(C)C)nn1	.	i	i	i	.
CCN(C(=O)CN1C(=O)COc2ccc(S(=O)(=O)N3CCCCCC3)cc21)c1cccc(C)c1	i	38.1*	i	i	i
CCOc1cc(/C=N/NC(=O)c2cccnc2)ccc1OCC(=O)N1CCOCC1	i	i	i	i	i
O=[N+]([O-])c1ccc(C2CCCC/C2=N/OCc2ccccc2F)c([N+](=O)[O-])c1 (configuration not stated)	-7.72*	i	i	i	i
Cc1cc2[nH]c3c(c[n+](C)c4ccccc34)c2cc1C	-7.06*	i	i	i	i
O=C(OCCCOC(=O)c1ccc([N+](=O)[O-])o1)c1ccc([N+](=O)[O-])o1	i	i	i	i	i
Cc1c([N+](=O)[O-])cc(S(=O)(=O)Nc2ccc(-c3ccc(N4CCCC4)nn3)cc2)cc1[N+](=O)[O-]	i	i	i	i	i
Oc1ccccc1CN1CCCC(N2CCN(c3cccc(C(F)(F)F)c3)CC2)C1 (configuration not stated)	i	i	i	i	i
COc1cc2ccccc2cc1C(=O)NCCCN1CCOCC1	i	i	i	i	i
CCCC(=O)OCCNC(=O)c1cc2ccccc2oc1=O	i	i	i	-5.39*	i
CCCOc1ccc(N)cc1N	i	i	i	-6.68*	i
Cc1ccc(C)c(C(C)NC(=O)C2C3CCC(O3)C2C(=O)O)c1 (configuration not stated)	i	i	i	i	i
CC[n+]1ccccc1/C=C1\Sc2ccc(C)cc2N1C	i	i	i	-8.37*	i
Cc1ccc(-c2ccc(/C=C3\SC(N4CCOCC4)=NC3=O)o2)cc1	i	i	i	i	i
SMILES	RGS4 act	MrgX1 agonist	MrgX1 PAM	MrgX1 antag	RGS4 block
Cc1ccc(NC(=O)/C(Cl)=C/c2ccccc2)cc1C	i	i	8.96*	i	i
O=C(Oc1ccc(C(=S)N2CCOCC2)cc1)c1ccc([N+](=O)[O-])cc1[N+](=O)[O-]	i	i	i	i	i
COC(=O)c1cccc(S(=O)(=O)N2CCOCC2)c1	i	i	i	i	i
COc1ccc(NC(=O)CN(C)C(=O)c2ccc(-c3cccc(C(F)(F)F)c3)o2)cc1	i	i	i	i	i
Cc1ccccc1CN1C(=O)CS/C1=N/N=C/c1ccco1	i	i	7.18*	i	i
CN1/C(=C\C=C2/SC(=S)NC2=O)C(C)(C)c2ccccc21	i	28.2*	i	i	i
COc1ccccc1OCCn1cc(C(=O)c2ccco2)c2ccccc21	-7.44*	i	i	i	i
Cc1ccc(-n2nc3c(=O)n(CCCC(=O)NCc4ccccc4Cl)nc(C)c3c2C)cc1	i	i	i	-6.55*	i
O=C(CCc1nnc(C2CCCCC2)o1)N1CCN(C2CCCCC2)CC1	i	i	i	i	i
COc1ccc(CCN2C(=O)CSC2=Nc2ccc(C(C)C)cc2)cc1OC	-7.19*	i	i	i	i
CCOc1ccc(Nc2ccc(N3C(=O)CCC3=O)cc2[N+](=O)[O-])cc1	i	i	i	i	i
COc1ccc(OC)c(C2C(C(=O)c3ccc(C)o3)=C(O)C(=O)N2c2cc(C)on2)c1 (configuration not stated)	i	i	i	i	i
COc1cccc(Oc2cn[nH]c2-c2ccc(OCC(=O)NN)cc2O)c1	i	i	i	i	i
Cc1ccc(-c2csc(Nc3ccc(C(=O)O)cc3)[n+]2Cc2ccccc2)cc1	i	i	9.1*	i	i
CCN(CC)S(=O)(=O)c1cc(NC(=O)COc2ccc(C#N)cc2OC)ccc1C	i	i	i	-6.78*	i
COC(=O)/C=C1\OC(c2ccccc2)=CC1=O	i	i	i	i	26*
CCCCCc1ccc(OCCCC[n+]2cccc(C)c2)c(CCCCC)c1	-8.71*	i	i	i	i
COc1ccc(/C=C/C(=O)NC(=S)Nc2ccccn2)cc1	i	i	7.07*	i	i
CCOC(=O)C(NC(=O)c1ccccc1)(Nc1cc(C)on1)C(F)(F)F (configuration not stated)	i	i	i	i	i
COc1ccc(C(O)(CCc2ccccc2)CCN2CCCCC2)cc1 (configuration not stated)	-8.88*	i	i	i	i
COc1ccc(Cc2nnc(SCC(=O)N(C)CC(=O)Nc3ccc(C)cc3)o2)cc1	i	i	i	-4.59*	i
CCOc1cc(C#N)ccc1OCC(=O)N1CCc2ccccc2C1	i	i	i	i	i
Cc1cccc(NC(=O)Cn2nc(-c3cccs3)ccc2=O)c1C	i	i	i	i	i
